Data reported in ChEMBL document CHEMBL5724801, “EUbOPEN Chemogenomics Library - Multiplex” (2024).
“And” between values parts separate entries of the source, which are not always exact repeats. Equal entries are not always repeated.

Key:
Assay type in all cases: toxicity, cell-based
U2OS = experiment: Multiplex assay against U2OS; settings: human
Summary of the method: (§1)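 Cells stained live at seeding with Hoechst33342, BioTracker Green Microtubule Cytoskeleton Dye, MitoTracker Red and Annexin V Alexa Fluor 680 were imaged on a CQ1 microscope at 37°C and 5% CO2 after compound addition. Their classification by CellPathfinder machine-learning gating ran from Hoechst high-intensity objects versus normal cells, to healthy, pyknosed or fragmented nuclei among normal cells, to mitotic or apoptotic among pyknosed cells. Tubulin, mitochondrial-mass and membrane-permeability phenotypes are per cents of healthy-nucleus cells.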

HEK-293T = experiment: Multiplex assay against HEK293T; settings: human; summary of the method: as §1
Fibroblast = experiment: Multiplex assay against human fibroblast; summary of the method: as §1
[1] = 12 h, 1 µM, compound concentration 1 uM
[2] = 12 h, 10 µM, compound concentration 10 uM
[3] = 24 h, 1 µM, compound concentration 1 uM
[4] = 24 h, 10 µM, compound concentration 10 uM
[5] = 48 h, 1 µM, compound concentration 1 uM
[6] = 48 h, 10 µM, compound concentration 10 uM

## c1cc(OCCCN2CCCCC2)ccc1CN1CCCCC1 [JNJ-5207852]
U2OS; [1]
  Population Apoptotic (%): 76% and 58%
  Population Fragmented Nuclei (%): 29% and 25%
  Population Healthy Nuclei (%): 65% and 62%
  Population Hoechst High Intensity Objects (%): 2% and 0%
  Population Membrane Permeable-Phenotype (%): 5% and 7%
  Population Mitochondria Different-Phenotype (%): 3%
  Population Mitotic Cells (%): 23% and 41%
  Population Normal (%): 97% and 99%
  Population Pyknosed Nuclei (%): 5% and 11%
  Population Tubulin-Different-Phenotype (%): 3%
  Total Cell Count: 253 and 106
U2OS; [2]
  Population Apoptotic (%): 73% and 85%
  Population Fragmented Nuclei (%): 34% and 13%
  Population Healthy Nuclei (%): 57% and 80%
  Population Hoechst High Intensity Objects (%): 2% and 4%
  Population Membrane Permeable-Phenotype (%): 5% and 7%
  Population Mitochondria Different-Phenotype (%): 3% and 9%
  Population Mitotic Cells (%): 26% and 14%
  Population Normal (%): 97% and 95%
  Population Pyknosed Nuclei (%): 8% and 6%
  Population Tubulin-Different-Phenotype (%): 3% and 6%
  Total Cell Count: 228 and 120
U2OS; [3]
  Population Apoptotic (%): 84% and 66%
  Population Fragmented Nuclei (%): 25% and 21%
  Population Healthy Nuclei (%): 65% and 68%
  Population Hoechst High Intensity Objects (%): 1% and 0%
  Population Membrane Permeable-Phenotype (%): 3% and 4%
  Population Mitochondria Different-Phenotype (%): 2%
  Population Mitotic Cells (%): 16% and 33%
  Population Normal (%): 98% and 100%
  Population Pyknosed Nuclei (%): 8% and 10%
  Population Tubulin-Different-Phenotype (%): 2% and 4%
  Total Cell Count: 287 and 119
U2OS; [4]
  Population Apoptotic (%): 82% and 84%
  Population Fragmented Nuclei (%): 28% and 10%
  Population Healthy Nuclei (%): 62% and 80%
  Population Hoechst High Intensity Objects (%): 1%
  Population Membrane Permeable-Phenotype (%): 4% and 8%
  Population Mitochondria Different-Phenotype (%): 3% and 5%
  Population Mitotic Cells (%): 17% and 15%
  Population Normal (%): 98%
  Population Pyknosed Nuclei (%): 8%
  Population Tubulin-Different-Phenotype (%): 3% and 8%
  Total Cell Count: 271 and 157
U2OS; [5]
  Population Apoptotic (%): 82% and 76%
  Population Fragmented Nuclei (%): 21% and 19%
  Population Healthy Nuclei (%): 69% and 71%
  Population Hoechst High Intensity Objects (%): 2% and 3%
  Population Membrane Permeable-Phenotype (%): 4% and 9%
  Population Mitochondria Different-Phenotype (%): 2% and 4%
  Population Mitotic Cells (%): 17% and 23%
  Population Normal (%): 97% and 96%
  Population Pyknosed Nuclei (%): 8%
  Population Tubulin-Different-Phenotype (%): 4% and 3%
  Total Cell Count: 400 and 152
U2OS; [6]
  Population Apoptotic (%): 86% and 93%
  Population Fragmented Nuclei (%): 22% and 14%
  Population Healthy Nuclei (%): 70% and 78%
  Population Hoechst High Intensity Objects (%): 2% and 1%
  Population Membrane Permeable-Phenotype (%): 7% and 6%
  Population Mitochondria Different-Phenotype (%): 3% and 2%
  Population Mitotic Cells (%): 13% and 6%
  Population Normal (%): 97% and 98%
  Population Pyknosed Nuclei (%): 6%
  Population Tubulin-Different-Phenotype (%): 5% and 4%
  Total Cell Count: 345 and 245
HEK-293T; [1]
  Population Apoptotic (%): 36% and 47%
  Population Fragmented Nuclei (%): 6% and 10%
  Population Healthy Nuclei (%): 84% and 75%
  Population Hoechst High Intensity Objects (%): 5%
  Population Membrane Permeable-Phenotype (%): 0%
  Population Mitochondria Different-Phenotype (%): 36% and 53%
  Population Mitotic Cells (%): 63% and 52%
  Population Normal (%): 94%
  Population Pyknosed Nuclei (%): 8% and 13%
  Population Tubulin-Different-Phenotype (%): 21% and 17%
  Total Cell Count: 577 and 310
HEK-293T; [2]
  Population Apoptotic (%): 40% and 66%
  Population Fragmented Nuclei (%): 7%
  Population Healthy Nuclei (%): 75% and 67%
  Population Hoechst High Intensity Objects (%): 7% and 11%
  Population Membrane Permeable-Phenotype (%): 0% and 1%
  Population Mitochondria Different-Phenotype (%): 63% and 69%
  Population Mitotic Cells (%): 59% and 33%
  Population Normal (%): 92% and 88%
  Population Pyknosed Nuclei (%): 17% and 24%
  Population Tubulin-Different-Phenotype (%): 52% and 41%
  Total Cell Count: 328 and 259
HEK-293T; [3]
  Population Apoptotic (%): 25% and 41%
  Population Fragmented Nuclei (%): 6% and 11%
  Population Healthy Nuclei (%): 82% and 79%
  Population Hoechst High Intensity Objects (%): 5% and 3%
  Population Membrane Permeable-Phenotype (%): 1% and 0%
  Population Mitochondria Different-Phenotype (%): 20% and 30%
  Population Mitotic Cells (%): 74% and 58%
  Population Normal (%): 94% and 96%
  Population Pyknosed Nuclei (%): 11% and 9%
  Population Tubulin-Different-Phenotype (%): 15% and 12%
  Total Cell Count: 710 and 447
HEK-293T; [4]
  Population Apoptotic (%): 47% and 65%
  Population Fragmented Nuclei (%): 9% and 8%
  Population Healthy Nuclei (%): 77% and 79%
  Population Hoechst High Intensity Objects (%): 6% and 5%
  Population Membrane Permeable-Phenotype (%): 1% and 2%
  Population Mitochondria Different-Phenotype (%): 47% and 50%
  Population Mitotic Cells (%): 52% and 34%
  Population Normal (%): 93% and 94%
  Population Pyknosed Nuclei (%): 13% and 11%
  Population Tubulin-Different-Phenotype (%): 44% and 35%
  Total Cell Count: 414 and 322
HEK-293T; [5]
  Population Apoptotic (%): 17% and 23%
  Population Fragmented Nuclei (%): 14% and 11%
  Population Healthy Nuclei (%): 80% and 83%
  Population Hoechst High Intensity Objects (%): 2% and 1%
  Population Membrane Permeable-Phenotype (%): 1%
  Population Mitochondria Different-Phenotype (%): 12% and 17%
  Population Mitotic Cells (%): 82% and 76%
  Population Normal (%): 97% and 98%
  Population Pyknosed Nuclei (%): 5% and 4%
  Population Tubulin-Different-Phenotype (%): 11% and 9%
  Total Cell Count: 1128 and 746
HEK-293T; [6]
  Population Apoptotic (%): 34% and 52%
  Population Fragmented Nuclei (%): 13%
  Population Healthy Nuclei (%): 77% and 75%
  Population Hoechst High Intensity Objects (%): 8% and 9%
  Population Membrane Permeable-Phenotype (%): 1%
  Population Mitochondria Different-Phenotype (%): 29% and 38%
  Population Mitotic Cells (%): 65% and 47%
  Population Normal (%): 91% and 90%
  Population Pyknosed Nuclei (%): 8% and 10%
  Population Tubulin-Different-Phenotype (%): 28% and 30%
  Total Cell Count: 619 and 424
Fibroblast; [1]
  Population Apoptotic (%): 37% and 26%
  Population Fragmented Nuclei (%): 15% and 24%
  Population Healthy Nuclei (%): 64% and 51%
  Population Hoechst High Intensity Objects (%): 1% and 7%
  Population Membrane Permeable-Phenotype (%): 0% and 8%
  Population Mitochondria Different-Phenotype (%): 2% and 5%
  Population Mitotic Cells (%): 62% and 73%
  Population Normal (%): 98% and 92%
  Population Pyknosed Nuclei (%): 20% and 23%
  Population Tubulin-Different-Phenotype (%): 26% and 49%
  Total Cell Count: 181 and 153
Fibroblast; [2]
  Population Apoptotic (%): 50% and 43%
  Population Fragmented Nuclei (%): 22% and 36%
  Population Healthy Nuclei (%): 68% and 42%
  Population Hoechst High Intensity Objects (%): 1%
  Population Membrane Permeable-Phenotype (%): 0% and 12%
  Population Mitochondria Different-Phenotype (%): 6% and 10%
  Population Mitotic Cells (%): 50% and 56%
  Population Normal (%): 98%
  Population Pyknosed Nuclei (%): 9% and 20%
  Population Tubulin-Different-Phenotype (%): 35% and 60%
  Total Cell Count: 193 and 114
Fibroblast; [3]
  Population Apoptotic (%): 38% and 33%
  Population Fragmented Nuclei (%): 18% and 28%
  Population Healthy Nuclei (%): 66% and 51%
  Population Hoechst High Intensity Objects (%): 2% and 5%
  Population Membrane Permeable-Phenotype (%): 0% and 5%
  Population Mitochondria Different-Phenotype (%): 2% and 6%
  Population Mitotic Cells (%): 61% and 66%
  Population Normal (%): 97% and 95%
  Population Pyknosed Nuclei (%): 15% and 19%
  Population Tubulin-Different-Phenotype (%): 23% and 55%
  Total Cell Count: 176 and 160
Fibroblast; [4]
  Population Apoptotic (%): 60% and 41%
  Population Fragmented Nuclei (%): 24% and 45%
  Population Healthy Nuclei (%): 65% and 38%
  Population Hoechst High Intensity Objects (%): 1% and 5%
  Population Membrane Permeable-Phenotype (%): 0% and 4%
  Population Mitochondria Different-Phenotype (%): 6% and 13%
  Population Mitotic Cells (%): 40% and 58%
  Population Normal (%): 99% and 94%
  Population Pyknosed Nuclei (%): 10% and 15%
  Population Tubulin-Different-Phenotype (%): 34% and 67%
  Total Cell Count: 201 and 118
Fibroblast; [5]
  Population Apoptotic (%): 70% and 44%
  Population Fragmented Nuclei (%): 18% and 32%
  Population Healthy Nuclei (%): 63% and 48%
  Population Hoechst High Intensity Objects (%): 2% and 4%
  Population Membrane Permeable-Phenotype (%): 0% and 5%
  Population Mitochondria Different-Phenotype (%): 2%
  Population Mitotic Cells (%): 29% and 55%
  Population Normal (%): 97% and 95%
  Population Pyknosed Nuclei (%): 17% and 18%
  Population Tubulin-Different-Phenotype (%): 23% and 50%
  Total Cell Count: 184 and 160
Fibroblast; [6]
  Population Apoptotic (%): 55% and 30%
  Population Fragmented Nuclei (%): 19% and 48%
  Population Healthy Nuclei (%): 70% and 41%
  Population Hoechst High Intensity Objects (%): 2% and 3%
  Population Membrane Permeable-Phenotype (%): 0% and 5%
  Population Mitochondria Different-Phenotype (%): 2% and 11%
  Population Mitotic Cells (%): 44% and 69%
  Population Normal (%): 97% and 96%
  Population Pyknosed Nuclei (%): 9% and 10%
  Population Tubulin-Different-Phenotype (%): 34% and 66%
  Total Cell Count: 189 and 132
